High-throughput results deposited in PubChem BioAssay by several laboratories.
Only some compounds are listed: those with a hit (about 1.3% of all), similar ones and a draw of the others.
CRFBP-R2 agonist: agonists of human CRF-binding protein/CRF-R2 receptor complex; 0.46% of 350,000 active; HEK293 CRF-R2/CRF-BP, calcium dye fluorescence (FLIPR); percent of saturating CRF peptide response; AID 588473; activation, % at 13.2 µM;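 active = activation of at least 50%, plus an integration ratio under a set limit after plate pattern correction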;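 also: plate controls were neutral control wells without compound for no effect and CRF at EC100 for full effect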
CRFBP-R2 block: blocks CRF-induced signaling of the CRF-BP/CRF-R2 complex; AID 588475; HEK293 CRF-R2/CRF-BP, CRF-induced calcium fluorescence; 0.59% of 350,000 active; inhibition, % at 11.8 µM;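 active = inhibition of the ligand-induced calcium signal above about 50% at the single tested concentration, limit read from the data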
Tn7 DDE FP: disrupts Tn7 cyclic peptide binding to fibrin D-Dimer-E complex. FP displacement of FITC-Tn7 peptide from fibrin DD(E); 0% = median of compound wells per plate. inhibition, % at 8.3 µM. P02675. 0.13% of 370,000 active;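 active = inhibition above the mean of compounds falling within the control limits plus 3 SD of them, cut at about 14% in these data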;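 also: 0% = plate median of compound wells and 100% = 10 µM Aha-Tn7 peptide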
Target sequence (P02675 whole entry, looked up): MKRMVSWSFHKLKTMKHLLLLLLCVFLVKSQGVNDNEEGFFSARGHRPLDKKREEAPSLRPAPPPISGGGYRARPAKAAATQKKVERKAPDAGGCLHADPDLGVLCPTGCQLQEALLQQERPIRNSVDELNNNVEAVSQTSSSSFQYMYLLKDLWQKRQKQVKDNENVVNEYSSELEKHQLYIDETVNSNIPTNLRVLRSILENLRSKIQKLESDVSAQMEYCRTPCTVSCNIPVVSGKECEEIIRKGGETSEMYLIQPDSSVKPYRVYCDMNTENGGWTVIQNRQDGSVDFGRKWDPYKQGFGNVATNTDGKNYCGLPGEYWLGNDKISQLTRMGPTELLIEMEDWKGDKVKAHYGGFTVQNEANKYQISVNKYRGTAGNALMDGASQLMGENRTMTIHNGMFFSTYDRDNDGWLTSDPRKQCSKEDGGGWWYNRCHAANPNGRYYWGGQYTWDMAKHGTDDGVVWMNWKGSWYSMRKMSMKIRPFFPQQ
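System: human fibrin DD(E); quantity: Fibrin-DD(E) at 2 µM final; also added: fluorescent Tn7 probe at 0.1 µM; compound dosing: single nominal test concentration of 8.3 µM per compound; schedule: 10 min preincubation, 3 h with tracer, room temperature; detection: fluorescence polarization of the labelled Tn7 tracer; repeats: one replicate per compound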
DDE Tn6 FP inh: disrupts Tn6 cyclic peptide binding to fibrin D-Dimer-E complex; P02675; Fibrin DD(E) TRITC-Tn6 fluorescence polarization displacement; inhibition, % at 8.3 µM; 0.21% of 370,000 active; AID 720509;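 active = inhibition above a per-campaign cutoff: mean of compounds within control limits plus 3 SD, cut at about 15% in these data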;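 also: 0% = median of all compound wells on the plate and 100% = blocking peptide control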
DDE Tn7 confirm: confirmation of inhibitors of Tn7 binding to human fibrin DD(E); shares compounds with Tn7 DDE FP; FP displacement of TRITC-Tn7 peptide from DD(E); 0% set at plate's compound-well median; inhibition, % at 8.3 µM; 5% of 460 active; AID 720628;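 active = inhibition above the campaign cutoff, the mean of compounds within control limits plus 3 SD, cut at about 14% in these data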;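 also: 100% = median FP of high control wells holding Aha-Tn7 inhibitor peptide; displacers lower polarization since freed probe rises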
Tn7 DDE ctr: counter-screen for inhibitors of Tn7 peptide binding to fibrin DD(E); shares compounds with Tn7 DDE FP; TRITC-Tn7 probe displacement, fluorescence polarization; inhibition, % at 8.3 µM; 3% of 460 active; AID 720633;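 active = inhibition above the cutoff, the mean of compounds lying between the control bounds plus 3 SD of those compounds, cut at about 17% in these data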;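 also: 0% = median of compound sample wells and 100% = excess unlabeled Aha-Tn7 peptide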
Tn6 DDE ctr: DD(E)-Tn6 binding inhibition, counter-screen; shares compounds with DDE Tn6 FP inh; Fibrin DD(E), TRITC-Tn6 fluorescence polarization displacement; 0% = median of compound wells, not DMSO; inhibition, % at 8.3 µM; 2% of 680 active; AID 720621;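 active = inhibition above the mean of test compounds lying between the control limits plus 3 SD of those, cut at about 14% in these data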;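 also: 0% = median of compound wells and 100% = wells with Aha-Tn7 blocking peptide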
Tn6 DDE conf: DD(E)-Tn6 binding inhibition, FP confirmation. AID 720631. FP displacement of TRITC-Tn6 peptide from DD(E); 0% = per-plate median of test wells. inhibition, % at 8.3 µM. shares compounds with DDE Tn6 FP inh. 10% of 680 active;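 active = inhibition above the mean of compounds lying within the control limits plus 3 SD, cut at about 16% in these data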;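 also: 100% = high control wells holding a competing inhibitor peptide at 10 µM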
* = called active by the depositor.

What do the screens show for `Cc1cc(-c2nnc(SCC(=O)Nc3cccc4ccccc34)n2N)n[nH]1`?
Tn7 DDE FP: 1.4; DDE Tn6 FP inh: -4.0

Results for CCc1ccc(Cn2nnc(C(=O)Nc3cccc(C)c3)c2N)cc1 ?
CRFBP-R2 agonist: 19.9; CRFBP-R2 block: -36.7; Tn7 DDE FP: -0.4; DDE Tn6 FP inh: -3.9

How did CCN(CC)c1ccc2cc(C(N)=O)c(=O)oc2c1 do in these assays?
CRFBP-R2 agonist: 41.3; CRFBP-R2 block: -46.2; Tn7 DDE FP: -7.7; DDE Tn6 FP inh: 20.3*; Tn6 DDE ctr: 1.2; Tn6 DDE conf: -0.2

How did COc1ccc2ccccc2c1C(O)c1nccn1C (stereo not given) do in these assays?
CRFBP-R2 agonist: 104.0*; CRFBP-R2 block: -106.7; Tn7 DDE FP: 32.7*; DDE Tn6 FP inh: 17.2*; DDE Tn7 confirm: 16.8*; Tn7 DDE ctr: 3.7; Tn6 DDE ctr: 16.8*; Tn6 DDE conf: 3.7

What do the screens show for `CCNc1ccc2noc3c2c1C(=O)c1ccccc1-3`?
CRFBP-R2 agonist: 191.8*; CRFBP-R2 block: -179.2; Tn7 DDE FP: 16.8*; DDE Tn6 FP inh: active; DDE Tn7 confirm: 53.3*; Tn7 DDE ctr: 93.2*; Tn6 DDE ctr: 53.3*; Tn6 DDE conf: 93.2*

How did CCOc1ccc(-n2c(COc3ccc(C)cc3)nnc2SCC(=O)c2ccc3ccccc3c2)cc1 do in these assays?
Tn7 DDE FP: -8.0; DDE Tn6 FP inh: 2.5

How did COC(=O)[C@]12C[C@H](CC(=O)NCC3CCCCC3)C(=O)N(Cc3ccc(Cl)cc3Cl)C1=C[C@H](C1CCCC1)O[C@@H]2C do in these assays?
Tn7 DDE FP: 3.3; DDE Tn6 FP inh: -1.4

What do the screens show for `Cc1c(C)n(C)c2ccc(C(=O)NCc3cccs3)cc12`?
CRFBP-R2 agonist: 0.3; CRFBP-R2 block: 1.5; Tn7 DDE FP: -5.7; DDE Tn6 FP inh: 35.0*; Tn6 DDE ctr: 2.4; Tn6 DDE conf: 2.2

What do the screens show for `O=c1oc(-c2ccccc2)nc2sc3c(c12)CCC3`?
CRFBP-R2 agonist: 0.3; CRFBP-R2 block: 2.0; Tn7 DDE FP: -6.7; DDE Tn6 FP inh: -6.8

What do the screens show for `CCN(CC)S(=O)(=O)c1ccc(C(=O)NCc2ccc3c(c2)cc(C)n3C)cc1`?
CRFBP-R2 agonist: 11.6; CRFBP-R2 block: -3.7; Tn7 DDE FP: 3.7; DDE Tn6 FP inh: 80.2*; Tn6 DDE ctr: 6.7; Tn6 DDE conf: -4.0

What do the screens show for `c1ccc2c(c1)ncn2CCC1CCCCC1`?
CRFBP-R2 agonist: -1.0; CRFBP-R2 block: -30.7; Tn7 DDE FP: 6.7; DDE Tn6 FP inh: 17.6*; Tn6 DDE ctr: 7.8; Tn6 DDE conf: 1.9

How did Cc1cc2cc(CNC(=O)C(C)Oc3ccccc3)ccc2n1C (stereo not given) do in these assays?
CRFBP-R2 agonist: 5.1; CRFBP-R2 block: -18.3; Tn7 DDE FP: -5.7; DDE Tn6 FP inh: 36.5*; Tn6 DDE ctr: 3.8; Tn6 DDE conf: 4.2

How did CCN(Cc1nc2cc(Cl)ccc2c(=O)[nH]1)C(=O)c1cc(C2CC2)nn1-c1ccccc1 do in these assays?
CRFBP-R2 agonist: 0.3; CRFBP-R2 block: 5.9; Tn7 DDE FP: -5.2; DDE Tn6 FP inh: 15.8*; Tn6 DDE ctr: -1.3; Tn6 DDE conf: -16.3

What do the screens show for `CNc1cccc(-c2ccc(C(C)=O)s2)n1`?
Tn7 DDE FP: 2.4; DDE Tn6 FP inh: -7.6

Results for COc1ccccc1-n1c(SCC(=O)NC2CCS(=O)(=O)C2)nc2ccccc2c1=O (stereo not given) ?
CRFBP-R2 agonist: -1.5; CRFBP-R2 block: 16.1; Tn7 DDE FP: 2.4; DDE Tn6 FP inh: 15.5*; Tn6 DDE ctr: 6.9; Tn6 DDE conf: 3.5

How did CC1(C)CC(=O)C(C=Nc2ccc(C(=O)c3ccccc3)cc2N=CC2=C(O)CC(C)(C)CC2=O)=C(O)C1 do in these assays?
CRFBP-R2 agonist: 104.7*; CRFBP-R2 block: -130.2; Tn7 DDE FP: 13.9*; DDE Tn6 FP inh: 19.2*; DDE Tn7 confirm: 6.3; Tn7 DDE ctr: -3.0; Tn6 DDE ctr: 6.3; Tn6 DDE conf: -3.0

How did CCC1CCCCN1CC(=O)c1c(C)[nH]c2ccc(OC)cc12 (stereo not given) do in these assays?
CRFBP-R2 agonist: 0.8; CRFBP-R2 block: -14.3; Tn7 DDE FP: -3.5; DDE Tn6 FP inh: -0.8

Results for COc1cc(OC)c(OC)cc1/C=N/NC(=O)CCc1c(C)n[nH]c1C ?
CRFBP-R2 agonist: -1.5; CRFBP-R2 block: -9.5; Tn7 DDE FP: 3.6; DDE Tn6 FP inh: 16.2*; Tn6 DDE ctr: -0.7; Tn6 DDE conf: -5.1

How did CC1=CC(c2ccc(Cl)cc2)n2nc(N3C(=O)CCC3=O)nc2N1 (stereo not given) do in these assays?
CRFBP-R2 agonist: -1.3; CRFBP-R2 block: -10.0

How did O=C1c2ccccc2-c2onc3ccc(N4CCCC4)c1c23 do in these assays?
CRFBP-R2 agonist: 83.2*; CRFBP-R2 block: -52.0; Tn7 DDE FP: 32.5*; DDE Tn6 FP inh: 100.4*; DDE Tn7 confirm: 6.3; Tn7 DDE ctr: 93.2*; Tn6 DDE ctr: 6.3; Tn6 DDE conf: 93.2*

Results for CN1C(=O)[C@H]2[C@@H](c3ccc(C(F)(F)F)cc3)N[C@]3(CCCN(CC4CCCCC4)C3=O)[C@H]2C1=O ?
CRFBP-R2 agonist: 1.9; CRFBP-R2 block: 4.9; Tn7 DDE FP: 0.6; DDE Tn6 FP inh: 15.9*; Tn6 DDE ctr: 4.4; Tn6 DDE conf: 2.8

How did CC(NCc1cccnc1)c1ccccc1 (stereo not given) do in these assays?
CRFBP-R2 agonist: 1.6; CRFBP-R2 block: -1.2; Tn7 DDE FP: 6.7; DDE Tn6 FP inh: 15.9*; Tn6 DDE ctr: 0.3; Tn6 DDE conf: 3.5

What do the screens show for `CC(=O)c1ccc(NC(=O)C2CC(=O)N(Cc3ccccc3)C2)cc1` (stereo not given)?
CRFBP-R2 agonist: -3.4; CRFBP-R2 block: 42.4; Tn7 DDE FP: 6.0; DDE Tn6 FP inh: 15.7*; Tn6 DDE ctr: -1.9; Tn6 DDE conf: -2.8

How did CCc1nc2ccc(C(=O)NCCOc3ccc(OC)cc3)cn2c1N(C)C(=O)C1CCCCC1 do in these assays?
Tn7 DDE FP: 7.1; DDE Tn6 FP inh: 15.8*; Tn6 DDE ctr: -1.2; Tn6 DDE conf: -3.7

What do the screens show for `CCC(C)[C@H](NC(=O)NCc1ccc(Cl)cc1)C(=O)OC` (stereo not given in full)?
CRFBP-R2 agonist: -0.1; CRFBP-R2 block: -5.0; Tn7 DDE FP: 3.8; DDE Tn6 FP inh: 17.1*; Tn6 DDE ctr: -3.3; Tn6 DDE conf: -7.6
